Key:
N2a cells = assay: Cell viability of uninduced N2a cells in the presence of compounds; assay type: cell-based; conditions: 60 µM compound, 4 days 37°C, untreated = 100%
Method in brief: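 Uninduced N2a cells (no tau expression) grown 4 days at 37 °C in culture medium with test compound at 60 µM, or at several concentrations from 0 to 60 µM. Viability measured by MTT assay per kit instructions. Values normalised to the uninduced compound-untreated sample (100%).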

[1] = system: inducible N2aTau^4RDΔK280 cells; assay: Inhibition of Tau aggregation in inducible N2a cells, ThS+ cells counted by FACS; assay type: cell-based
Method in brief: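 Inducible N2a-Tau4RDΔK280 cells in suspension, with 0.0005% (12 µM) ThS added. Tau induced with 1 µg/ml doxycycline. Compound at 60 µM, or 0–60 µM, for 4 days at 37 °C. Floating and adherent cells pooled, pelleted and PBS-washed. ThS+ cells counted by flow cytometry (ex 495/em 519 nm). Induced DMSO-treated sample set to 100%.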

O=C(NNc1nc(-c2ccc([N+](=O)[O-])cc2)cs1)c1ccc2nc[nH]c2c1 [BSc3094]
viability N2a cells (MTT) (N2a cells): 101.9 ± 3.8%
amount of ThS-positive cells (FACS), in words ([1]; 15 µM in the medium, 4 days, N2a cells expressing K18ΔK280): decreases
reduction of Tau^4RDΔK280 aggregation in N2a cells compared to control ([1]; 60 µM compound, ThS+ cells by FACS): 93%
effectiveness in reducing aggregation in N2a cells relative to the best hits ([1]; compared to our best hits): 2-3

— article PMC4976804 (Current Alzheimer research, 2015)
